From PubChem BioAssay AID2247 (Johns Hopkins Ion Channel Center, 2010)
About 1,200 (0.4%) of roughly 300,000 compounds were called active.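 The calls were made as follows: active = B-score over 3 SD under the library average, no early fluorescence shift, positive overall ratio signal; inactive = the rest.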 The full list was thinned out, with actives kept by preference.

Molecular target: Short transient receptor potential channel 4 (Mus musculus) (UniProt Q9QUQ5)
Assay: inhibitors of mouse TRPC4 channel, primary screen, Fluo4 calcium, HEK293 TRPC4beta/mu-opioid cells (AID 2247)
Conditions: DAMGO-evoked Fluo4 calcium flux, at 10 µM; active compounds read low
Procedure, shortened: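 System: stable TRPC4beta/mu-opioid receptor HEK293 cells; Dosing: single-point compound dosing; Measured by: Fluo4 Ca2+ flux fluorescence; Read-out basis: per-well B score of integrated baseline-normalized Fluo4 ratio.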

Short transient receptor potential channel 4 (Mus musculus), sequence (Q9QUQ5 whole entry, looked up): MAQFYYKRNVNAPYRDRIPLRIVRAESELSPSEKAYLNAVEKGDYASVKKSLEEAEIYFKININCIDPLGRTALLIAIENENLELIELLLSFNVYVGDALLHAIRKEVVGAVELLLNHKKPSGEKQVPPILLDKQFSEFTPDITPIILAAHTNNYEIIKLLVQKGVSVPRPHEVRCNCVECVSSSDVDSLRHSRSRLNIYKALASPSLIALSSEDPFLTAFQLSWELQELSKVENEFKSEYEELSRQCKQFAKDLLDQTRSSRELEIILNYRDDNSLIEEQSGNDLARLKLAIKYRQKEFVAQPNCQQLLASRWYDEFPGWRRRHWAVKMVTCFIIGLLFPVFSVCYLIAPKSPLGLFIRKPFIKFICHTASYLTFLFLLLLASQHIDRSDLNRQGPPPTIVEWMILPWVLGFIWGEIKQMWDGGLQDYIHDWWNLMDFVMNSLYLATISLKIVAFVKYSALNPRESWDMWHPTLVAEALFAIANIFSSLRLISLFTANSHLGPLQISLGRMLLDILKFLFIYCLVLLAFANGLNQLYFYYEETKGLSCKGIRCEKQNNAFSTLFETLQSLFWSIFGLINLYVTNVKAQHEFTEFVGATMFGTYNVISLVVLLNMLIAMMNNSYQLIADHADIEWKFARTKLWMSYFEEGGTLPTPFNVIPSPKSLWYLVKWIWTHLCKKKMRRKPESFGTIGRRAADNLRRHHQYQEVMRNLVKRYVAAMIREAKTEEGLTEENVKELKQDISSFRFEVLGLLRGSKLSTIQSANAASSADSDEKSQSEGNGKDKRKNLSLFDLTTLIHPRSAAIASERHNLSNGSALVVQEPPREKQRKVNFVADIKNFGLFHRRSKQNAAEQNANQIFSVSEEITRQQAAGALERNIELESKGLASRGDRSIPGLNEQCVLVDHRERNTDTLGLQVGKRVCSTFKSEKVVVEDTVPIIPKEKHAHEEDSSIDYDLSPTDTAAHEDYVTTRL

Compound	B-score
CCC(=NCc1ccco1)c1c(O)n(Cc2ccccc2)c(=O)[nH]c1=O	inactive
COc1ccc(CN2CCN(c3ccccc3F)CC2)c(OC)c1	inactive
CN1CCC(OC(=O)c2cccc(F)c2)CC1	inactive
OCC#CC[N+]1(CC#Cc2ccccc2)CCCC1	inactive
Cc1ccc(C2CN(C)CC2C(=O)c2ccc(F)cc2)cc1 (stereo not given)	-6 (active)
COC(=O)C1=C(c2cc3ccccc3s2)C[C@@H]2CC[C@H]1N2C(=O)NCCO	-6 (active)
COC(=O)C1=C(c2cc3ccccc3s2)C[C@@H]2CC[C@H]1N2C(=O)NC(C)C	inactive
N#CC1=C(N)Oc2c(c(=O)oc3ccccc23)C1c1ccccc1OC(=O)c1cccs1 (stereo not given)	inactive
CC(=O)N(C1=NCCCS1)c1ccccc1F	inactive
CSc1ccc(C(=O)C2CCCN(Cc3ccn[nH]3)C2)cc1 (stereo not given)	inactive
CNCC(O)c1cc(F)c(OCc2ccccc2)c(OCc2ccccc2)c1F (stereo not given)	inactive
COC(=O)C1=C(c2cc3ccccc3s2)C[C@@H]2CC[C@H]1N2C(=O)NCc1cccc2ccccc12	inactive
COc1ccc(C(=O)C2CN(C)CC2C(=O)c2ccc(OC)cc2)cc1 (stereo not given)	inactive
CCOc1cccc(=NC2CCCCC2)c2c(C)[nH]c(C)c12	inactive
COc1ccc(N=Cc2c(O)n(C)c(=O)[nH]c2=O)cc1	inactive
O=c1[nH]c(CN2CC=C(c3ccccc3)CC2)nc2scc(-c3cccs3)c12	inactive
CCOC(=O)C1(Cc2ccc(Cl)cc2)CCN(C(C)CCn2cccn2)CC1 (stereo not given)	-6 (active)
CN(C)CC1CCCCC1=O (stereo not given)	inactive
c1ccc(CCN2CCC3(CC2)OCCO3)cc1	inactive
CCOC(=O)C1(CCc2ccccc2)CCN(Cc2ccco2)CC1	-8 (active)
